Data from ChEMBL document CHEMBL4725312, “Pre-clinical evidences of the antileishmanial effects of diselenides and selenocyanates” (Bioorg Med Chem Lett, 2020).
pIC50: −log10 of the molar value. Active and inactive are the calls of the source. The calls are words filed in the database; no cut-off is given here.

How the values were obtained:
Leishmania infantum [1] = assay: Antileishmanial activity against axenic amastigote state of Leishmania infantum incubated for 24 hrs; type: functional, organism-based
THP-1 = assay: Cytotoxicity against human THP-1 cells assessed as reduction in cell viability incubated for 24 hrs; type: cell-based; settings: THP-1, 24 h
[2] = Ratio of IC50 for human THP1 cells to IC50 for axenic amastigote state of Leishmania infantum
Method in brief: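 Selectivity index was calculated as the THP-1 cytotoxicity IC50 (24 h exposure) divided by the IC50 against L. infantum amastigotes.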

Leishmania infantum [3] = assay: Antileishmanial activity against axenic amastigote state of Leishmania infantum infected in human THP-1 cells at 3 uM incubated for 48 hrs; type: functional, organism-based
Method in brief: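 THP-1 cells infected with L. infantum amastigotes were exposed to compounds at 3 μM for 48 h. Infection rate was the read-out, with autofluorescence correction applied, and results were reported as means.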

[4] = Inhibition of trypanothione reductase (unknown origin)
Method in brief: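 Trypanothione reductase inhibition was expressed as IC50, with mepacrine run alongside as the positive-control TryR inhibitor.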

[5] = Ratio of IC50 for mepacrine to IC50 for test compound for inhibition of trypanothione reductase (unknown origin)
Method in brief: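 Trypanothione reductase inhibition assay, with mepacrine run alongside as the positive-control TryR inhibitor. The value is mepacrine IC50 divided by test-compound IC50 in the same assay.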

SMILES | pIC50 (Leishmania infantum [1]) | pIC50 (THP-1) | Ratio IC50 [2] | Activity (Leishmania infantum [3]) | pIC50 [4] | Ratio IC50 [5]
N#C[Se]c1ccc(NC(=O)COCC(=O)O)cc1 | < 4.60 | < 4.60 | – | – | – | –
O=C1COCC(=O)N1c1ccc([Se][Se]c2ccc(N3C(=O)COCC3=O)cc2)cc1 | 4.98 | 5.07 | 0.82 | – | – | –
O=C(NC(=[Se])Nc1ccc([Se][Se]c2ccc(NC(=[Se])NC(=O)c3cc4ccccc4s3)cc2)cc1)c1cc2ccccc2s1 | 4.84 | < 4.60 | >1.71 | – | – | –
O=C1C=CC(=O)N1c1ccc([Se][Se]c2ccc(N3C(=O)C=CC3=O)cc2)cc1 | 5.81 | 4.82 | 9.91 | Active | 6.64 | 30
N#C[Se]c1ccc(NC(=O)CCC(=O)O)cc1 | 4.95 | < 4.60 | >2.2 | – | – | –
N#C[Se]c1ccc(NC(=O)c2ccccc2C(=O)O)cc1 | < 4.60 | < 4.60 | – | – | – | –
O=C(O)/C=C\C(=O)Nc1ccc([Se][Se]c2ccc(NC(=O)/C=C\C(=O)O)cc2)cc1 | < 4.60 | < 4.60 | – | – | – | –
O=C(NC(=[Se])Nc1ccc([Se][Se]c2ccc(NC(=[Se])NC(=O)c3ccccc3)cc2)cc1)c1ccccc1 | < 4.60 | < 4.60 | – | – | – | –
N#C[Se]c1ccc(NC(=O)c2nccnc2C(=O)O)cc1 | < 4.60 | < 4.60 | – | – | – | –
N#C[Se]c1ccc(NC(=O)c2ccccc2-c2ccccc2C(=O)O)cc1 | 4.97 | < 4.60 | >2.34 | – | – | –
O=C(O)c1ccccc1C(=O)Nc1ccc([Se][Se]c2ccc(NC(=O)c3ccccc3C(=O)O)cc2)cc1 | 5.34 | < 4.60 | >5.47 | – | – | –
N#C[Se]c1ccc(NC(=O)C2C3C=CC(O3)C2C(=O)O)cc1 (centres undefined) | 5.49 | 4.67 | 7.76 | inactive | 6.27 | 30
Cc1ccc(C(=O)NC(=[Se])Nc2ccc([Se][Se]c3ccc(NC(=[Se])NC(=O)c4ccc(C)cc4)cc3)cc2)cc1 | 4.82 | < 4.60 | >1.66 | – | – | –
CCCCCCCCCCCCCCCCCCOCC(COP(=O)([O-])OCC[N+](C)(C)C)OC (centres undefined) [EDELFOSINE] | – | – | 6.01 | Active | – | –
O=C(O)CCC(=O)Nc1ccc([Se][Se]c2ccc(NC(=O)CCC(=O)O)cc2)cc1 | 5.10 | < 4.60 | >3.16 | – | – | –
O=C(NC(=[Se])Nc1ccc([Se][Se]c2ccc(NC(=[Se])NC(=O)c3ccc([N+](=O)[O-])cc3)cc2)cc1)c1ccc([N+](=O)[O-])cc1 | 5.64 | < 4.60 | >11.01 | – | – | –
O=C1c2ccccc2C(=O)N1c1ccc([Se][Se]c2ccc(N3C(=O)c4ccccc4C3=O)cc2)cc1 | 5.68 | 4.64 | 11.08 | Active | 4.66 | –

SMILES | pIC50 (Leishmania infantum [1]) | pIC50 (THP-1) | Ratio IC50 [2] | Activity (Leishmania infantum [3]) | pIC50 [4] | Ratio IC50 [5]
O=C(NC(=[Se])Nc1ccc([Se][Se]c2ccc(NC(=[Se])NC(=O)c3ccc(Cl)cc3)cc2)cc1)c1ccc(Cl)cc1 | < 4.60 | < 4.60 | – | – | – | –
CSc1ccc(C(=O)NC(=[Se])Nc2ccc([Se][Se]c3ccc(NC(=[Se])NC(=O)c4ccc(SC)cc4)cc3)cc2)cc1 | 4.87 | < 4.60 | >1.85 | – | – | –
N#C[Se]c1ccc(NC(=O)C2CCCCC2C(=O)O)cc1 (centres undefined) | 4.97 | < 4.60 | >2.35 | – | – | –
O=C(O)COCC(=O)Nc1ccc([Se][Se]c2ccc(NC(=O)COCC(=O)O)cc2)cc1 | 4.92 | < 4.60 | >2.06 | – | – | –
N#C[Se]c1ccc(NC(=O)/C=C\C(=O)O)cc1 | < 4.60 | < 4.60 | – | – | – | –
O=C(NC(=[Se])Nc1ccc([Se][Se]c2ccc(NC(=[Se])NC(=O)c3ccco3)cc2)cc1)c1ccco1 | 6.17 | 5.13 | 11.19 | Active | 5.04 | –
O=C(NC(=[Se])Nc1ccc([Se][Se]c2ccc(NC(=[Se])NC(=O)c3cccs3)cc2)cc1)c1cccs1 | 5.34 | 4.65 | 4.87 | – | – | –
CCCCCCCCCCCCCCCCOP(=O)([O-])OCC[N+](C)(C)C [MILTEFOSINE] | – | – | 6.51 | – | – | –
O=C(NC(=[Se])Nc1ccc([Se][Se]c2ccc(NC(=[Se])NC(=O)c3ccc4c(c3)OCO4)cc2)cc1)c1ccc2c(c1)OCO2 | 5.00 | 4.87 | 1.35 | – | – | –
O=C(NC(=[Se])Nc1ccc([Se][Se]c2ccc(NC(=[Se])NC(=O)c3sccc3Cl)cc2)cc1)c1sccc1Cl | 5.25 | < 4.60 | >4.48 | – | – | –
O=C(NC(=[Se])Nc1ccc([Se][Se]c2ccc(NC(=[Se])NC(=O)c3cnc4ccccc4c3)cc2)cc1)c1cnc2ccccc2c1 | 5.51 | 4.89 | 4.15 | – | – | –
O=C(O)C1CCCCC1C(=O)Nc1ccc([Se][Se]c2ccc(NC(=O)C3CCCCC3C(=O)O)cc2)cc1 (centres undefined) | 5.69 | < 4.60 | >12.31 | Active | 4.73 | –
CCN(CC)CCCC(C)Nc1c2ccc(Cl)cc2nc2ccc(OC)cc12 (centres undefined) [QUINACRINE] | – | – | – | – | 4.77 | –
O=C(NC(=[Se])Nc1ccc([Se][Se]c2ccc(NC(=[Se])NC(=O)c3cc4ccccc4nc3-c3ccccc3)cc2)cc1)c1cc2ccccc2nc1-c1ccccc1 | 5.21 | 5.07 | 1.34 | – | – | –
COc1cc(OC)cc(C(=O)NC(=[Se])Nc2ccc([Se][Se]c3ccc(NC(=[Se])NC(=O)c4cc(OC)cc(OC)c4)cc3)cc2)c1 | 5.04 | < 4.60 | >2.77 | – | – | –
O=C(O)C1C2C=CC(O2)C1C(=O)Nc1ccc([Se][Se]c2ccc(NC(=O)C3C4C=CC(O4)C3C(=O)O)cc2)cc1 (centres undefined) | 5.88 | < 4.60 | >19.13 | Active | 4.60 | –
O=C(NC(=[Se])Nc1ccc([Se][Se]c2ccc(NC(=[Se])NC(=O)c3ccno3)cc2)cc1)c1ccno1 | 6.46 | 5.97 | 3.1 | – | – | –
